# According to ChEMBL document CHEMBL5724801, “EUbOPEN Chemogenomics Library - Multiplex” (2024):
# Where “and” joins values, the source holds several entries; their conditions need not be identical. Equal values may be shown once.
# Tested on: Fibroblast
# Assay: Multiplex assay against human fibroblast
# Format: toxicity, cell-based
# How it was run: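 Per cents of healthy-nucleus cells form the tubulin, mitochondrial-mass and membrane-permeability phenotype values. Live cells were stained at seeding with Hoechst33342, BioTracker Green Microtubule Cytoskeleton Dye, MitoTracker Red and Annexin V Alexa Fluor 680. After compound addition they were imaged on a CQ1 microscope at 37°C and 5% CO2, and CellPathfinder machine-learning gating split them into Hoechst high-intensity objects or normal cells, normal cells into healthy, pyknosed or fragmented nuclei, and pyknosed cells into mitotic or apoptotic.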
# [1] = 12 h, 1 µM, compound concentration 1 uM
# [2] = 12 h, 10 µM, compound concentration 10 uM
# [3] = 24 h, 1 µM, compound concentration 1 uM
# [4] = 24 h, 10 µM, compound concentration 10 uM
# [5] = 48 h, 1 µM, compound concentration 1 uM
# [6] = 48 h, 10 µM, compound concentration 10 uM
compound,measurement,setting,value
COc1c(Nc2ccc(S(C)(=O)=O)nc2C)ncnc1OC1CCN(C(=O)OC(C)C)CC1 [ADP-597],Population Apoptotic (%),[1],57% and 42%
same,Population Fragmented Nuclei (%),[1],14% and 27%
same,Population Healthy Nuclei (%),[1],71% and 40%
same,Population Hoechst High Intensity Objects (%),[1],3% and 4%
same,Population Membrane Permeable-Phenotype (%),[1],0% and 2%
same,Population Mitochondria Different-Phenotype (%),[1],10% and 7%
same,Population Mitotic Cells (%),[1],42% and 57%
same,Population Normal (%),[1],96% and 95%
same,Population Pyknosed Nuclei (%),[1],14% and 33%
same,Population Tubulin-Different-Phenotype (%),[1],34% and 27%
same,Total Cell Count,[1],133 and 105
same,Population Apoptotic (%),[2],44% and 39%
same,Population Fragmented Nuclei (%),[2],21% and 43%
same,Population Healthy Nuclei (%),[2],58% and 27%
same,Population Hoechst High Intensity Objects (%),[2],2%
same,Population Membrane Permeable-Phenotype (%),[2],0% and 11%
same,Population Mitochondria Different-Phenotype (%),[2],15% and 14%
same,Population Mitotic Cells (%),[2],56% and 60%
same,Population Normal (%),[2],97% and 98%
same,Population Pyknosed Nuclei (%),[2],20% and 28%
same,Population Tubulin-Different-Phenotype (%),[2],54% and 77%
same,Total Cell Count,[2],127 and 100
same,Population Apoptotic (%),[3],47% and 37%
same,Population Fragmented Nuclei (%),[3],17% and 25%
same,Population Healthy Nuclei (%),[3],67% and 50%
same,Population Hoechst High Intensity Objects (%),[3],4% and 10%
same,Population Membrane Permeable-Phenotype (%),[3],0% and 10%
same,Population Mitochondria Different-Phenotype (%),[3],1% and 2%
same,Population Mitotic Cells (%),[3],52% and 62%
same,Population Normal (%),[3],95% and 89%
same,Population Pyknosed Nuclei (%),[3],15% and 24%
same,Population Tubulin-Different-Phenotype (%),[3],27% and 48%
same,Total Cell Count,[3],146 and 109
same,Population Apoptotic (%),[4],52% and 27%
same,Population Fragmented Nuclei (%),[4],20% and 49%
same,Population Healthy Nuclei (%),[4],60% and 31%
same,Population Hoechst High Intensity Objects (%),[4],5% and 6%
same,Population Membrane Permeable-Phenotype (%),[4],0% and 10%
same,Population Mitochondria Different-Phenotype (%),[4],5% and 3%
same,Population Mitotic Cells (%),[4],47% and 72%
same,Population Normal (%),[4],94% and 93%
same,Population Pyknosed Nuclei (%),[4],18% and 19%
same,Population Tubulin-Different-Phenotype (%),[4],41% and 75%
same,Total Cell Count,[4],131 and 99
same,Population Apoptotic (%),[5],64% and 42%
same,Population Fragmented Nuclei (%),[5],25% and 28%
same,Population Healthy Nuclei (%),[5],63% and 51%
same,Population Hoechst High Intensity Objects (%),[5],2% and 9%
same,Population Membrane Permeable-Phenotype (%),[5],0% and 2%
same,Population Mitochondria Different-Phenotype (%),[5],4% and 0%
same,Population Mitotic Cells (%),[5],35% and 57%
same,Population Normal (%),[5],97% and 90%
same,Population Pyknosed Nuclei (%),[5],11% and 20%
same,Population Tubulin-Different-Phenotype (%),[5],30% and 59%
same,Total Cell Count,[5],152 and 102
same,Population Apoptotic (%),[6],73% and 75%
same,Population Fragmented Nuclei (%),[6],29% and 56%
same,Population Healthy Nuclei (%),[6],58% and 36%
same,Population Hoechst High Intensity Objects (%),[6],8% and 2%
same,Population Membrane Permeable-Phenotype (%),[6],0% and 2%
same,Population Mitochondria Different-Phenotype (%),[6],20% and 18%
same,Population Mitotic Cells (%),[6],26% and 25%
same,Population Normal (%),[6],91% and 97%
same,Population Pyknosed Nuclei (%),[6],12% and 7%
same,Population Tubulin-Different-Phenotype (%),[6],57% and 84%
same,Total Cell Count,[6],131 and 108
CN1CCN(c2ccc(Nc3c4ccccc4nc4ccccc34)cc2)CC1.Cl.Cl.O,Population Apoptotic (%),[1],47% and 44%
same,Population Fragmented Nuclei (%),[1],15% and 28%
same,Population Healthy Nuclei (%),[1],69% and 56%
same,Population Hoechst High Intensity Objects (%),[1],1%
same,Population Membrane Permeable-Phenotype (%),[1],0% and 5%
same,Population Mitochondria Different-Phenotype (%),[1],3% and 5%
same,Population Mitotic Cells (%),[1],52% and 56%
same,Population Normal (%),[1],98%
same,Population Pyknosed Nuclei (%),[1],14% and 15%
same,Population Tubulin-Different-Phenotype (%),[1],23% and 34%
same,Total Cell Count,[1],135 and 160
same,Population Apoptotic (%),[2],91% and 66%
same,Population Fragmented Nuclei (%),[2],42% and 65%
same,Population Healthy Nuclei (%),[2],49% and 29%
same,Population Hoechst High Intensity Objects (%),[2],8% and 16%
same,Population Membrane Permeable-Phenotype (%),[2],0% and 4%
same,Population Normal (%),[2],91% and 83%
same,Population Pyknosed Nuclei (%),[2],8% and 4%
same,Population Tubulin-Different-Phenotype (%),[2],90% and 79%
same,Total Cell Count,[2],158 and 177
same,Population Apoptotic (%),[3],70% and 60%
same,Population Fragmented Nuclei (%),[3],21% and 29%
same,Population Healthy Nuclei (%),[3],65% and 57%
same,Population Hoechst High Intensity Objects (%),[3],0%
same,Population Membrane Permeable-Phenotype (%),[3],0% and 3%
same,Population Mitochondria Different-Phenotype (%),[3],2% and 7%
same,Population Mitotic Cells (%),[3],29% and 40%
same,Population Normal (%),[3],99% and 100%
same,Population Pyknosed Nuclei (%),[3],12%
same,Total Cell Count,[3],139 and 155
same,Population Apoptotic (%),[4],77% and 60%
same,Population Fragmented Nuclei (%),[4],47% and 69%
same,Population Healthy Nuclei (%),[4],39% and 27%
same,Population Hoechst High Intensity Objects (%),[4],16% and 21%
same,Population Membrane Permeable-Phenotype (%),[4],1% and 6%
same,Population Mitochondria Different-Phenotype (%),[4],66% and 34%
same,Population Mitotic Cells (%),[4],22% and 40%
same,Population Normal (%),[4],83% and 78%
same,Population Pyknosed Nuclei (%),[4],12% and 3%
same,Population Tubulin-Different-Phenotype (%),[4],94% and 84%
same,Total Cell Count,[4],206 and 205
same,Population Apoptotic (%),[5],66% and 55%
same,Population Fragmented Nuclei (%),[5],23% and 25%
same,Population Healthy Nuclei (%),[5],70% and 68%
same,Population Hoechst High Intensity Objects (%),[5],1%
same,Population Membrane Permeable-Phenotype (%),[5],0% and 1%
same,Population Mitochondria Different-Phenotype (%),[5],4%
same,Population Mitotic Cells (%),[5],33% and 44%
same,Population Normal (%),[5],98%
same,Population Pyknosed Nuclei (%),[5],6% and 5%
same,Population Tubulin-Different-Phenotype (%),[5],26%
same,Total Cell Count,[5],144 and 157
same,Population Fragmented Nuclei (%),[6],71% and 88%
same,Population Healthy Nuclei (%),[6],15% and 11%
same,Population Hoechst High Intensity Objects (%),[6],45% and 38%
same,Population Membrane Permeable-Phenotype (%),[6],15% and 25%
same,Population Mitochondria Different-Phenotype (%),[6],30% and 12%
same,Population Normal (%),[6],54% and 61%
same,Population Pyknosed Nuclei (%),[6],12% and 0%
same,Population Tubulin-Different-Phenotype (%),[6],25% and 56%
same,Total Cell Count,[6],235 and 236
O=C(NCc1cccc(O)c1)Nc1nc(-c2ccncc2)cs1,Population Apoptotic (%),[1],12.12% and 27.78%
same,Population Healthy Nuclei (%),[1],41.38% and 76.34%
same,Population Hoechst High Intensity Objects (%),[1],0%
same,Population Membrane Permeable-Phenotype (%),[1],4.17% and 1.41%
same,Population Mitochondria Different-Phenotype (%),[1],6.94% and 9.15%
same,Population Mitotic Cells (%),[1],87.88% and 72.22%
same,Population Normal (%),[1],100%
same,Population Pyknosed Nuclei (%),[1],37.93% and 19.35%
same,Population Tubulin-Different-Phenotype (%),[1],8.33% and 6.34%
same,Total Cell Count,[1],174 and 186
same,Population Apoptotic (%),[2],9.52% and 18.18%
same,Population Fragmented Nuclei (%),[2],11.37% and 4.05%
same,Population Healthy Nuclei (%),[2],38.86% and 61.26%
same,Population Hoechst High Intensity Objects (%),[2],0%
same,Population Membrane Permeable-Phenotype (%),[2],7.32% and 2.21%
same,Population Mitochondria Different-Phenotype (%),[2],15.85% and 13.97%
same,Population Mitotic Cells (%),[2],90.48% and 81.82%
same,Population Normal (%),[2],100%
same,Population Pyknosed Nuclei (%),[2],49.76% and 34.68%
same,Population Tubulin-Different-Phenotype (%),[2],13.41% and 29.41%
same,Total Cell Count,[2],211 and 222
same,Population Apoptotic (%),[3],25.49% and 48.15%
same,Population Healthy Nuclei (%),[3],53.67% and 81.31%
same,Population Hoechst High Intensity Objects (%),[3],0%
same,Population Membrane Permeable-Phenotype (%),[3],3.16% and 0.62%
same,Population Mitochondria Different-Phenotype (%),[3],12.63% and 6.83%
same,Population Mitotic Cells (%),[3],74.51% and 51.85%
same,Population Normal (%),[3],100%
same,Population Pyknosed Nuclei (%),[3],28.81% and 13.64%
same,Population Tubulin-Different-Phenotype (%),[3],11.58% and 6.21%
same,Total Cell Count,[3],177 and 198
same,Population Apoptotic (%),[4],13.79% and 23.26%
same,Population Fragmented Nuclei (%),[4],8.5% and 3.62%
same,Population Healthy Nuclei (%),[4],48% and 76.92%
same,Population Hoechst High Intensity Objects (%),[4],0%
same,Population Membrane Permeable-Phenotype (%),[4],0% and 2.94%
same,Population Mitochondria Different-Phenotype (%),[4],7.29% and 8.82%
same,Population Mitotic Cells (%),[4],86.21% and 76.74%
same,Population Normal (%),[4],100%
same,Population Pyknosed Nuclei (%),[4],43.5% and 19.46%
same,Population Tubulin-Different-Phenotype (%),[4],17.71% and 29.41%
same,Total Cell Count,[4],200 and 221
same,Population Apoptotic (%),[5],55.56% and 38.46%
same,Population Fragmented Nuclei (%),[5],16.05% and 5.73%
same,Population Healthy Nuclei (%),[5],72.84% and 87.5%
same,Population Hoechst High Intensity Objects (%),[5],0%
same,Population Membrane Permeable-Phenotype (%),[5],0.85% and 0.6%
same,Population Mitotic Cells (%),[5],44.44% and 61.54%
same,Population Normal (%),[5],100%
same,Population Pyknosed Nuclei (%),[5],11.11% and 6.77%
same,Population Tubulin-Different-Phenotype (%),[5],3.39% and 6.55%
same,Total Cell Count,[5],162 and 192
same,Population Apoptotic (%),[6],16.67% and 18.42%
same,Population Healthy Nuclei (%),[6],74.44% and 81.61%
same,Population Hoechst High Intensity Objects (%),[6],0%
same,Population Membrane Permeable-Phenotype (%),[6],0.6% and 1.65%
same,Population Mitochondria Different-Phenotype (%),[6],12.05% and 3.3%
same,Population Mitotic Cells (%),[6],83.33% and 81.58%
same,Population Normal (%),[6],100%
same,Population Pyknosed Nuclei (%),[6],13.45% and 17.04%
same,Total Cell Count,[6],223
